# A selection: hits, their analogues and other compounds. The true share with any hit is near 8.2%.
# HePTP inhibitor: inhibitors of human HePTP phosphatase; 110,000 tested, 0.64% active; P35236; inhibition, % at 20 µM; recombinant HePTP phosphatase activity, OD absorbance; in the data active means inhibition above about 50%;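 further: plate controls were vehicle for no effect and reference inhibitor for full effect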
# M1 ag: M1 muscarinic receptor agonism. CHO-M1 cells, Fluo-4 calcium fluorescence, agonist mode; hits give high values. B-score at 10 µM. 64,000 tested, 3% active. AID 626;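 active means fluorescence rise, raw or as B-score row- and column-corrected plate score, outside the 99.7% band of its plate's samples, either direction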
# D1 mod: D1 dopamine receptor (human) allosteric modulation; P21728; HEK293 D1, CRE-luciferase, dopamine EC30 potentiation; actives deviate in either direction; B-score at 10 µM; 58,000 tested, 5.9% active;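 active means luminescence count or its row- and column-corrected plate score outside the 99.7% band of the plate's sample wells, on either side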
# RORa activator: activators of human nuclear receptor RORA. CHO-K1 Gal4-RORA LBD luciferase reporter, luminescence; percent increase over mock-subtracted basal signal. activation, % at 10 µM. 65,000 tested, 1.5% active. AID 560;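 active means activation above the mean of all tested compounds plus 3 SD, cut at about 49% in these data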;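 further: 0% = DMSO-treated RORA cells and 100% = added signal equal to DMSO minus mock-transfected cells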
# SF-1 act: activators of human nuclear receptor SF-1; Q13285; CHO-K1 Gal4-SF-1 LBD luciferase reporter; % increase over DMSO SF-1-specific signal; activation, % at 10 µM; 65,000 tested, 1.9% active; AID 522;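 active means activation above the mean activation of all tested compounds plus 3 SD, cut at about 50% in these data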
# Target sequence (Q13285 whole entry, looked up, the tested form may be a part): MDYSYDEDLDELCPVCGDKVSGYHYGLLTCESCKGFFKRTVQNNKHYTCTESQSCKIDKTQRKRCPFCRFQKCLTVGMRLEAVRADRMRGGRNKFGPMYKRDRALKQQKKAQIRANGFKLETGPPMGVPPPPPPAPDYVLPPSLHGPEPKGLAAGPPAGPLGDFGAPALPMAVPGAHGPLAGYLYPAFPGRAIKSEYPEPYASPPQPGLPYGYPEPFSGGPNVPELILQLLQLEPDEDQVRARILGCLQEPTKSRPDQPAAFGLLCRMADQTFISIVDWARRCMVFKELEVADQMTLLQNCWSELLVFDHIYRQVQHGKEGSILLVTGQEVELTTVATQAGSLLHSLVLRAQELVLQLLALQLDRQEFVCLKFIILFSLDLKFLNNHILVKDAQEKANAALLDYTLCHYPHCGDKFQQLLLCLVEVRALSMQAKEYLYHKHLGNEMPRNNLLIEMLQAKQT
#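 Material: Transient Gal4-SF-1 LBD reporter, CHO-K1 | Input: 4,000 cells/well | Dosing: One dose, 10 µM compound, 1% DMSO | Incubation: 20 h compound treatment, 37 °C | Detection: SteadyLite luciferase luminescence | Evaluation: Percent activation relative to DMSO median and mock-transfected background | Benchmarks: DMSO-treated SF-1-transfected cells as negative, DMSO-treated mock-transfected cells lacking SF-1 as background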
# M1 antagonist: blocks the rat M1 muscarinic receptor response to acetylcholine. P08482. CHO-M1 cells, Fluo-4 calcium, ACh EC80 antagonist mode; hits give low values. B-score at 10 µM. 64,000 tested, 3.4% active;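 active means calcium fluorescence response, raw or row-and-column corrected B-score, differing from the plate sample mean either way at a set confidence level, mostly lower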
# Active calls of the source: *; . = no result given; ! = not active in a repeat.
SMILES,HePTP inhibitor,M1 ag,D1 mod,RORa activator,SF-1 act,M1 antagonist
COC(=O)[C@@H](NC(=O)NC(C)CCc1ccccc1)C(C)C (stereo not given in full),-5,0.18,-0.32,-30,-11,-0.26
O=C(NC(=S)NCc1ccco1)c1ccc([N+](=O)[O-])cc1,11,.,.,.,.,.
CCc1ccc(Nc2cc(=O)n(C3CCCCC3)c(=O)[nH]2)cc1,-1,-1.8,-0.39,16,52*,0.051
O=C(CN1C(=O)c2ccccc2S1(=O)=O)N1CCN(Cc2ccc3c(c2)OCO3)CC1,-5,-1.2,0.47,-14,-4,-0.18
Cc1cc(N2C(=O)NC(=O)/C(=C\c3ccc4c(c3)OCO4)C2=O)ccc1Br,-9,.,.,.,.,.
CCSc1nnc(Nc2ccccc2)s1,7,-0.16,2,17,54*,0.27
C=CCSc1nnc(-c2ccc(Cl)cc2Cl)o1,3,0.78,-1.4,10,20,-0.16
O=C(COc1ccccc1[N+](=O)[O-])Nc1ccc2oc(-c3cccc4ccccc34)nc2c1,0,.,.,.,.,.
Cc1c(-c2nc(N)nc(Nc3ccccc3F)n2)oc2ccccc12,4,-0.0033,.,108*,73*,0.072
Cc1cc(C)c(/C=N/O)c(C)c1/C=N/O,-27,.,.,.,.,.
CC1(C)Cc2c(C#N)c(N3CCN(C(=O)c4ccco4)CC3)nc(-c3ccco3)c2CS1,4,0.68,.,2,5,-0.081
O=c1c2cccc3c(N4CCOCC4)ccc(c32)c2nc3ccccc3n12,4,7.2*,-1,8,44,-0.27
O=C(Nc1cccnc1)c1ccc(Oc2ccccc2)cc1,-2,-0.33,-6.4*,-8,10,-0.47
CC1=CC(C)=Nc2ccc(C)cc2N1,2,0.78,-0.75,58*,76*,0.16
Cc1ccc(Nc2nc(C3CC3)cs2)cc1,-5,0.37,-4.9*,-6,5,0.11
S=C(S)N(CCN(Cc1cccs1)C(=S)S)Cc1cccs1,67*,.,.,.,.,.
Cc1c(NC(=O)C23CC4CC(CC(C4)C2)C3)c(=O)n(-c2ccccc2)n1C,2,.,.,.,.,.
COc1cc2c(cc1NC(=O)CN(C)Cc1nc3ccccc3c(=O)[nH]1)oc1ccccc12,-2,2,-2.7*,-3,26,1.3
CC(=O)Nc1ccc(NC(=O)c2ccc(C)cc2)cc1,-4,.,.,.,.,.
Cc1nc(N)sc1-c1csc(Nc2ccccc2)n1,5,-0.9,.,50*,90*,-0.54
O=C(CCCN1C(=O)c2ccccc2C1=O)Nc1cccnc1,4,.,.,.,.,.
Cc1ccccc1OCC(=O)Nc1cccc(C(F)(F)F)c1,-13,.,.,.,.,.
Clc1cccc(-c2nn3c(Cn4cnc5ccccc54)nnc3s2)c1,18,-1.3,1.8,-15,10,-0.039
O=C1CC(Nc2ccc(N3CCOCC3)cc2)C(=O)N1c1cccc(Cl)c1 (stereo not given),1,.,.,.,.,.
O=C(Nc1ccc2oc(-c3ccccc3)nc2c1)c1cccnc1,1,0.027,-0.53,71*,71*,-1.6
SMILES,HePTP inhibitor,M1 ag,D1 mod,RORa activator,SF-1 act,M1 antagonist
CCC1(COC(NC(=O)c2cccnc2)(C(F)(F)F)C(F)(F)F)COC1,6,-0.054,-7*,2,-1,-0.85
O=C(CN(C1CCCCC1)S(=O)(=O)c1ccccc1)N1CCCC1,-4,0.86,-0.068,-6,12,0.53
CCCn1cnc2cc(NCc3ccccn3)ccc21,4,-0.73,-0.85,16,44,-1.5
Cc1cc2c(cc(C(=O)N3CCC(C(=O)NC4CCCC4)CC3)n2Cc2c(F)cccc2Cl)o1,6,6.2*,.,-1,-16,0.063
COc1ccccc1N1CCN(CCCNC(=O)Nc2ccccc2)CC1,2,0.29,-4.8*,-18,-5,0.18
CCOc1ccccc1OCCCCCc1c(C)n[nH]c1C,5,0.13,-2.4*,20,-2,-1.8
Cc1ccc(-c2nnc(Nc3ccccc3)o2)cc1,0,-0.21,-4.2*,-61,-68,0.064
COc1ccc(C(=O)N(Cc2ccco2)C(C(=O)NC2CCCC2)c2ccc(O)cc2)cc1OC (stereo not given),4,2.6*,0.17,-2,5,-1.3
COCc1c(C)cc(C)c(/C=N/O)c1C,12,-1.6,-0.029,-9,-21,12*
Cc1csc(SCc2nnc(-c3ccccc3Br)o2)n1,-3,-0.055,-1.2,11,47,-0.27
O=c1c2ccccc2nc(SCc2nnc(-c3ccccc3)o2)n1-c1ccccc1,-6,.,0.28,0,1,.
Cc1ccc(NC(=O)Cn2c(=O)n(Cc3ccco3)c(=N)c3c4c(sc32)COC(C)(C)C4)cc1,9,-0.021,.,7,6,-0.93
COc1ccc(S(=O)(=O)N2CCN(Cc3ccc([N+](=O)[O-])cc3)CC2)cc1,57*,.,.,.,.,.
O=C1NC(=S)S/C1=C/c1ccc(O)c(Br)c1,104*,.,.,.,.,.
Cc1ccc(C(=O)Nc2ncc(Cc3ccc(F)cc3)s2)o1,11,-0.2,-0.17,16,119*,-0.85
O=C(Nc1ccccc1[N+](=O)[O-])c1ccc(-c2ccccc2)cc1,-1,.,.,.,.,.
S=C(Nc1ccccn1)c1ccccn1,5,-0.054,-2.6*,36,27,0.17
CCOC(=O)C(CC)Sc1nc2c(c(=O)[nH]c(=O)n2C)n1CCc1ccccc1 (stereo not given),5,-0.068,0.14,-2,-6,0.021
Cc1cc(Cl)ccc1OCCCC(=O)N1CCOCC1,0,-0.4,1.6,28,33,-0.57
COC(=O)c1ccccc1NC(=O)Cn1c(SC)c(F)cnc1=O,2,0.28,-0.026,22,-5,1*
C=C(Br)Cn1c(CCC)nc2ccccc21,102*!,-0.16,0.39,-13,-21,-0.049
COc1ccc(CNC(=O)c2noc3c2CCCC3)cc1,-4,0.72,0.57,55*,42,0.32
O=C(O)c1cc2c(s1)-c1ccccc1OC2,6,0.49,.,-6,0,0.71
CCCc1cc(C(=O)Nc2cc(Br)ccc2O)no1,1,-0.65,-0.24,-9,11,-0.69
Cc1noc(C)c1CSc1nc2ccccc2c(=O)n1-c1ccccc1,-5,-0.78,5.3*,46,-12,-0.27
SMILES,HePTP inhibitor,M1 ag,D1 mod,RORa activator,SF-1 act,M1 antagonist
CC1(C)CC(=O)C2=C(C1)OC1=C(C(=O)CC(C)(C)C1)C2c1ccc(O)cc1O,13,158*,-2,0,-30,-0.025
COC(=O)Cn1cnc(=O)c(C#N)c1/C=C/N(C)C,10,-0.093,-4.7*,12,-2,0.44
Cc1cc(C(N)=O)c2ccccc2n1,1,0.49,-1,-29,7,0.44
CCOC(=O)N1CCN(c2c(Nc3ccc4c(c3)OCCO4)c(=O)c2=O)CC1,-3,0.027,0.73,-6,-15,0.077
O=c1[nH]c(/C=C/c2ccccc2)c([N+](=O)[O-])c(=O)[nH]1,-2,.,.,.,.,.
COCCOC(=O)c1[nH]c2c(c1C)C(=O)CC(c1cc(OC)ccc1OC)C2 (stereo not given),7,0.44,0.13,75*,7,0.67
COC(=O)c1cccc(N2C(=O)c3ccc(C(=O)c4cccc([N+](=O)[O-])c4)cc3C2=O)c1,1,.,.,.,.,.
